{"source": "ChEMBL document CHEMBL1124035", "about": "“1-Amino-substituted 4-methyl-5H-pyrido[4,3-b]indoles (gamma-carbolines) as tricyclic analogues of ellipticines: a new class of antineoplastic agents” (1988)", "key": {"[1]": {"test_system": "Calf thymus DNA", "assay": "Apparent DNA affinity constant", "type": "nucleic-acid assay", "settings": "Bos taurus", "summary_of_the_method": "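Apparent DNA affinity constant was measured by competition with ethidium bromide. Buffer was 20 mM Na2HPO4/NaH2PO4, 0.1 M NaCl, 1 mM EDTA, pH 7.4, with calf thymus DNA at 10 μg/mL. Values are given in 10^6 M⁻¹.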"}, "[2]": {"test_system": "L1210", "assay": "Ability to reduce the cell count to 50% in L1210 culture cells", "type": "functional", "settings": "Mus musculus, read-out: ID50 (the source's name)", "summary_of_the_method": "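L1210 cells in exponential growth in RPMI 1640 with 2 mM glutamine, penicillin/streptomycin and 10% FCS, 37 °C, 5% CO2. Drugs dissolved in distilled water were added to cells at 0.8 × 10^5 cells/mL for 48 h, then cells were counted. ID50 is the concentration halving cell proliferation versus controls, from regression of dose-response data; mean of two independent experiments.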"}, "[3]": {"test_system": "Mus musculus", "assay": "Median survival day in B16 melanoma cell line when a dose of 30 mg/kg administered intraperitoneally to mice", "type": "functional", "settings": "route intraperitoneal", "summary_of_the_method": "(§1)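 B16 melanoma in hybrid BD F1 mice. At D0 each mouse was inoculated ip with 0.5 mL of homogenate made from 1 g of tumour in 10 mL of physiological serum. Compounds were given ip daily at the stated doses for 9 days (D1-9), with cis-platinum 0.5 mg/kg under the same schedule as positive control.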"}, "[4]": {"test_system": "Mus musculus", "assay": "Median survival day in P388 leukemia model when a dose of 10 mg/kg administered intraperitoneally", "type": "functional", "settings": "route intraperitoneal", "summary_of_the_method": "(§2)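 P388 leukaemia in CDF1 hybrid mice, 10 per group. At D0, 10^6 viable cells were inoculated ip, followed by a single ip dose of drug in distilled water on D1. Weight change, median survival day, T/C (treated/control median survival × 100) and survivors at D30 were recorded. Controls were 20 mice.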"}, "[5]": {"test_system": "Mus musculus", "assay": "Antitumor activity against B16 melanoma cells at a dose of 2.5 mg/kg administered intraperitoneally to mice", "type": "functional", "settings": "route intraperitoneal", "summary_of_the_method": "(§3)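 Hybrid BD F1 mice were inoculated ip at D0 with 0.5 mL of B16 melanoma homogenate (1 g tumor in 10 mL physiological serum). Drugs were given ip daily D1-9. Cisplatin 0.5 mg/kg was the positive control under the same schedule.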"}, "[6]": {"test_system": "Mus musculus", "assay": "Antitumor activity against P388 leukemia in mice at a dose of 10 mg/kg administered intraperitoneally for 5 days", "type": "functional", "settings": "route intraperitoneal", "summary_of_the_method": "(§4)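 CDF1 hybrid male or female mice, 10 per group, were inoculated ip with 10^6 viable P388 cells on day 0. Drugs in distilled water were given ip (0.1 mL/10 g body weight) daily D1-5. Vehicle, 5-fluorouracil and BD 84 were given the same way. T/C = median survival day of treated / controls × 100; T/C > 128% was significant; cures counted at D60.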"}, "[7]": {"test_system": "Mus musculus", "assay": "Antitumor activity against B16 melanoma cells at a dose of 5 mg/kg administered intraperitoneally to mice", "type": "functional", "settings": "route intraperitoneal", "summary_of_the_method": "as §3"}, "[8]": {"test_system": "Mus musculus", "assay": "Weight change in g when a dose of 10 mg/kg administered intraperitoneally to P388 leukemia model", "type": "functional", "settings": "route intraperitoneal", "summary_of_the_method": "(§5)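 P388 model with a single ip dose. Mice (10 per group) were inoculated ip at D0 with 10^6 P388 cells and given one ip drug dose at D1. Body-weight change (g), median survival day, T/C and survivors at D30 were recorded.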"}, "[9]": {"test_system": "Mus musculus", "assay": "Weight change in g when a dose of 20 mg/kg administered intraperitoneally to P388 leukemia model", "type": "functional", "settings": "route intraperitoneal", "summary_of_the_method": "as §5"}, "[10]": {"test_system": "Mus musculus", "assay": "Antitumor activity against P388 leukemia in mice at a dose of 2.5 mg/kg administered intraperitoneally for 5 days", "type": "functional", "settings": "route intraperitoneal", "summary_of_the_method": "as §4"}, "[11]": {"test_system": "Mus musculus", "assay": "Survivors at day 30 when a dose of 10 mg/kg to P388 leukemia model; 0/10", "type": "functional", "summary_of_the_method": "as §2"}, "[12]": {"test_system": "Mus musculus", "assay": "Survivors at day 60 when a dose of 5 mg/kg to B16 melanoma infected mice; 0/10", "type": "functional"}, "[13]": {"test_system": "Mus musculus", "assay": "Antitumor activity against B16 melanoma cells at a dose of 10 mg/kg administered intraperitoneally to mice", "type": "functional", "settings": "route intraperitoneal", "summary_of_the_method": "as §3"}, "[14]": {"test_system": "Mus musculus", "assay": "Weight change in g when a dose of 80 mg/kg administered intraperitoneally to P388 leukemia model", "type": "functional", "settings": "route intraperitoneal", "summary_of_the_method": "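P388 leukemia cells (10^6 viable) inoculated ip on day 0 into CDF1 hybrid male or female mice, 10 per test group. Drug dissolved in distilled water and given as a single ip dose on day 1. Body weight change (g) recorded for each dose group, alongside median survival day, T/C and survivors at D30, against vehicle controls (20 mice).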"}, "[15]": {"test_system": "Mus musculus", "assay": "Antitumor activity against P388 leukemia in mice at a dose of 5 mg/kg administered intraperitoneally for 5 days", "type": "functional", "settings": "route intraperitoneal", "summary_of_the_method": "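CDF1 hybrid male or female mice, 10 per group, were inoculated ip on day 0 with 10^6 viable P388 leukemia cells. Drug in distilled water was given ip (0.1 mL/10 g body weight) daily on days 1-5, with vehicle, 5-fluorouracil and BD 84 controls given the same way. T/C = median survival of treated/controls × 100; T/C > 128% counted as significant.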"}, "[16]": {"test_system": "Mus musculus", "assay": "Median survival day in P388 leukemia model when a dose of 20 mg/kg administered intraperitoneally", "type": "functional", "settings": "route intraperitoneal", "summary_of_the_method": "as §2"}, "[17]": {"test_system": "Mus musculus", "assay": "Median survival day of B16 melanoma infected mice, when a dose of 5 mg/kg administered intraperitoneally", "type": "functional", "settings": "route intraperitoneal", "summary_of_the_method": "as §1"}, "[18]": {"test_system": "Mus musculus", "assay": "Survivors at day 30 when a dose of 50 mg/kg administered intravenously to P388 (iv) to L1210 leukemia mice model", "type": "functional"}, "[19]": {"test_system": "Mus musculus", "assay": "Antitumor activity against B16 melanoma cells at a dose of 1.25 mg/kg administered intraperitoneally to mice", "type": "functional", "settings": "route intraperitoneal", "summary_of_the_method": "as §3"}, "[20]": {"test_system": "Mus musculus", "assay": "Weight change in g when a dose of 1.25 mg/kg administered intraperitoneally to B16 melanoma infected mice", "type": "functional", "settings": "route intraperitoneal", "summary_of_the_method": "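Hybrid BDF1 mice were inoculated ip at D0 with 0.5 mL of B16 melanoma homogenate (1 g tumor in 10 mL physiological serum). Drug was given ip daily on days 1-9, with cis-platinum 0.5 mg/kg as positive control on the same schedule.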"}, "[21]": {"test_system": "Mus musculus", "assay": "Median survival day of B16 melanoma infected mice when a dose of 1.25 mg/kg administered intraperitoneally", "type": "functional", "settings": "route intraperitoneal", "summary_of_the_method": "as §1"}, "[22]": {"test_system": "Mus musculus", "assay": "Median survival day in P388 cell line when a dose of 40 mg/kg administered intraperitoneally to P388 leukemia model", "type": "functional", "settings": "route intraperitoneal", "summary_of_the_method": "as §2"}, "[23]": {"test_system": "Mus musculus", "assay": "Survivors at day D38 when a dose of 100 mg/kg administered intravenously to C38 adenocarcinoma cell lines on D1 to mice; 10/10", "type": "functional, MC-38", "settings": "route intravenous", "summary_of_the_method": "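Hybrid BDF1 mice, 10 per test, were implanted sc with a standard 3-mm³ fragment of C38 colon adenocarcinoma. Drug was given iv either on D1 alone or on D2 and D9. Animals were followed per NCI (Geran) protocol.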"}, "[24]": {"test_system": "Mus musculus", "assay": "Survivors at day 60 when a dose of 1.25 mg/kg to B16 melanoma infected mice; 0/10"}, "[25]": {"test_system": "Mus musculus", "assay": "Weight change in g when a dose of 40 mg/kg administered intraperitoneally to P388 leukemia model", "settings": "route intraperitoneal"}, "[26]": {"test_system": "Mus musculus", "assay": "Antitumor activity against C38 adenocarcinoma cells at a dose of 100 mg/kg administered intravenously on D1 to mice; tumor volume at D38 (T/C)", "settings": "route intravenous"}}, "note": "“And” between values parts separate entries of the source, which are not always exact repeats. Equal entries are not always repeated.", "data": [{"smiles": "CCN(CC)CCCNc1[nH]cc(C)c2nc3ccc(O)cc3c1-2", "values": [{"measurement": "K aff", "setting": "[1]", "value": 200000, "unit": "M⁻¹"}, {"measurement": "IC50", "setting": "[2]", "value": 60, "unit": "nM"}, {"measurement": "Median survival day", "setting": "[3]", "value": 9}, {"measurement": "Median survival day", "setting": "[4]", "value": 15.1}, {"measurement": "T/C", "setting": "[5]", "value": 124, "unit": "%"}, {"measurement": "T/C", "setting": "[6]", "value": 185, "unit": "%"}, {"measurement": "T/C", "setting": "[7]", "value": 174, "unit": "%"}, {"measurement": "Weight change", "setting": "[8]", "value": 1.2, "unit": "g"}, {"measurement": "Weight change", "setting": "[9]", "value": 0.2, "unit": "g"}, {"measurement": "T/C", "setting": "[10]", "value": 162, "unit": "%"}, {"measurement": "Survivors", "setting": "[11]", "value": 0}, {"measurement": "Survivors", "setting": "[12]", "value": 0}, {"measurement": "T/C", "setting": "[13]", "value": 205, "unit": "%"}, {"measurement": "Weight change", "setting": "[14]", "value": -1.7, "unit": "g"}, {"measurement": "T/C", "setting": "[15]", "value": 170, "unit": "%"}, {"measurement": "Median survival day", "setting": "[16]", "value": 16.25}]}, {"smiles": "Cc1cnc(NCCCN(C)C)c2c3cc(O)ccc3n(C)c12", "values": [{"measurement": "K aff", "setting": "[1]", "value": 270000, "unit": "M⁻¹"}, {"measurement": "IC50", "setting": "[2]", "value": 10, "unit": "nM"}, {"measurement": "Median survival day", "setting": "[17]", "value": 50}, {"measurement": "T/C", "setting": "[5]", "value": 134, "unit": "%"}, {"measurement": "T/C", "setting": "[7]", "value": 206, "unit": "%"}, {"measurement": "T/C", "setting": "[10]", "value": 184, "unit": "%"}, {"measurement": "Survivors", "setting": "[18]", "value": 1}, {"measurement": "T/C", "setting": "[19]", "value": 123, "unit": "%"}, {"measurement": "T/C", "setting": "[13]", "value": 48, "unit": "%"}, {"measurement": "Weight change", "setting": "[20]", "value": 1, "unit": "g"}, {"measurement": "T/C", "setting": "[15]", "value": 236, "unit": "%"}]}, {"smiles": "CCN(CC)CCCNc1ncc(C)c2c1c1cc(O)ccc1n2C", "values": [{"measurement": "K aff", "setting": "[1]", "value": 240000, "unit": "M⁻¹"}, {"measurement": "IC50", "setting": "[2]", "value": 30, "unit": "nM"}, {"measurement": "Median survival day", "setting": "[21]", "value": 32.25}, {"measurement": "Median survival day", "setting": "[22]", "value": 23}, {"measurement": "Median survival day", "setting": "[4]", "value": 17.8}, {"measurement": "T/C", "setting": "[5]; 2.5 mg/kg", "value": "145% and 170%"}, {"measurement": "Survivors", "setting": "[23]", "value": 10}, {"measurement": "T/C", "setting": "[6]", "value": 205, "unit": "%"}, {"measurement": "Weight change", "setting": "[8]", "value": -0.6, "unit": "g"}, {"measurement": "Weight change", "setting": "[9]", "value": -1.2, "unit": "g"}, {"measurement": "T/C", "setting": "[10]", "value": 149, "unit": "%"}, {"measurement": "Survivors", "setting": "[11]", "value": 0}, {"measurement": "T/C", "setting": "[19]", "value": 133, "unit": "%"}, {"measurement": "T/C", "setting": "[13]", "value": 79, "unit": "%"}, {"measurement": "Weight change", "setting": "[14]; dose 20 mg/kg, in the assay text read “20 mg/kg” for “80 mg/kg”", "value": -1.2, "unit": "g"}, {"measurement": "Weight change", "setting": "[20]", "value": -2.5, "unit": "g"}, {"measurement": "T/C", "setting": "[15]", "value": 166, "unit": "%"}, {"measurement": "Median survival day", "setting": "[16]", "value": 20.8}, {"measurement": "Survivors", "setting": "[24]", "value": 0}, {"measurement": "Weight change", "setting": "[25]", "value": -5.2, "unit": "g"}, {"measurement": "Tumor volume", "setting": "[26]", "value": 36, "unit": "%"}]}]}
